Experimental data: ChEMBL document CHEMBL5303300, “EUbOPEN Chemogenomics Library - Multiplex” (2023)
Several values for one entry are separate records, joined by “and”; a condition that tells them apart may be missing. Identical values can stand only once.

Test system: Fibroblast
Experiment: Multiplex assay against human fibroblast
Format: toxicity, cell-based
Settings: number of replicates 2
In short: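 Live cells were stained at seeding with Hoechst33342, BioTracker Green Microtubule Cytoskeleton Dye, MitoTracker Red and Annexin V Alexa Fluor 680, then imaged on a CQ1 microscope at 37°C and 5% CO2 after compound addition. CellPathfinder machine-learning gating split cells into Hoechst high-intensity objects or normal cells. Normal cells were split into healthy, pyknosed or fragmented nuclei, and pyknosed cells into mitotic or apoptotic. Tubulin, mitochondrial-mass and membrane-permeability phenotypes are per cents of healthy-nucleus cells.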

[1] = 12 h, 1 µM, compound concentration 1 uM
[2] = 12 h, 10 µM, compound concentration 10 uM
[3] = 24 h, 1 µM, compound concentration 1 uM
[4] = 24 h, 10 µM, compound concentration 10 uM
[5] = 48 h, 1 µM, compound concentration 1 uM
[6] = 48 h, 10 µM, compound concentration 10 uM

With `C[C@@H](OC[C@@]1(c2ccccc2)CC[C@]2(CCC(=O)N2)CN1)c1cc(C(F)(F)F)cc(C(F)(F)F)c1` [ROLAPITANT] the “Population Apoptotic (%)” value [1] was 32% and 48%, the “Population Fragmented Nuclei (%)” value [1] was 7% and 12% and the “Population Healthy Nuclei (%)” value [1] was 76% and 62%. For the same compound, the “Population Hoechst High Intensity Objects (%)” value [1] was 0%, the “Population Membrane Permeable-Phenotype (%)” value [1] was 9% and 4% and the “Population Mitochondria Different-Phenotype (%)” value [1] was 4% and 2%. The “Population Mitotic Cells (%)” value [1] was 67% and 51%, the “Population Normal (%)” value [1] was 100% and 99% and the “Population Pyknosed Nuclei (%)” value [1] was 15% and 25%. For the same compound, the “Population Tubulin-Different-Phenotype (%)” value [1] was 26% and 13%, the “Total Cell Count” value [1] was 195 and 264 and the “Population Apoptotic (%)” value [2] was 40% and 46%. The “Population Fragmented Nuclei (%)” value [2] was 17% and 10%, the “Population Healthy Nuclei (%)” value [2] was 67% and 71% and the “Population Hoechst High Intensity Objects (%)” value [2] was 0%. The “Population Membrane Permeable-Phenotype (%)” value [2] was 5% and 6%, the “Population Mitochondria Different-Phenotype (%)” value [2] was 7% and 3% and the “Population Mitotic Cells (%)” value [2] was 60% and 53%. For the same compound, the “Population Normal (%)” value [2] was 100%, the “Population Pyknosed Nuclei (%)” value [2] was 15% and 17% and the “Population Tubulin-Different-Phenotype (%)” value [2] was 45% and 26%. For the same compound, the “Total Cell Count” value [2] was 131 and 146, the “Population Apoptotic (%)” value [3] was 40% and 55% and the “Population Fragmented Nuclei (%)” value [3] was 15% and 13%. The “Population Healthy Nuclei (%)” value [3] was 74% and 66%, the “Population Hoechst High Intensity Objects (%)” value [3] was 0% and the “Population Membrane Permeable-Phenotype (%)” value [3] was 2% and 8%. The “Population Mitochondria Different-Phenotype (%)” value [3] was 1%, the “Population Mitotic Cells (%)” value [3] was 60% and 44% and the “Population Normal (%)” value [3] was 100%. For the same compound, the “Population Pyknosed Nuclei (%)” value [3] was 9% and 20%, the “Population Tubulin-Different-Phenotype (%)” value [3] was 19% and 18% and the “Total Cell Count” value [3] was 202 and 257. The “Population Apoptotic (%)” value [4] was 52% and 60%, the “Population Fragmented Nuclei (%)” value [4] was 23% and 16% and the “Population Healthy Nuclei (%)” value [4] was 62% and 66%. The “Population Hoechst High Intensity Objects (%)” value [4] was 0%, the “Population Membrane Permeable-Phenotype (%)” value [4] was 2% and 3% and the “Population Mitochondria Different-Phenotype (%)” value [4] was 14% and 5%. For the same compound, the “Population Mitotic Cells (%)” value [4] was 47% and 40%, the “Population Normal (%)” value [4] was 100% and the “Population Pyknosed Nuclei (%)” value [4] was 14% and 16%. The “Population Tubulin-Different-Phenotype (%)” value [4] was 59% and 28%, the “Total Cell Count” value [4] was 134 and 153 and the “Population Apoptotic (%)” value [5] was 58% and 66%. The “Population Fragmented Nuclei (%)” value [5] was 13% and 11%, the “Population Healthy Nuclei (%)” value [5] was 78% and 74% and the “Population Hoechst High Intensity Objects (%)” value [5] was 0%. For the same compound, the “Population Membrane Permeable-Phenotype (%)” value [5] was 4% and 8%, the “Population Mitochondria Different-Phenotype (%)” value [5] was 1% and the “Population Mitotic Cells (%)” value [5] was 41% and 33%. For the same compound, the “Population Normal (%)” value [5] was 100%, the “Population Pyknosed Nuclei (%)” value [5] was 8% and 14% and the “Population Tubulin-Different-Phenotype (%)” value [5] was 14% and 11%. For the same compound, the “Total Cell Count” value [5] was 204 and 254, the “Population Apoptotic (%)” value [6] was 85% and 93% and the “Population Fragmented Nuclei (%)” value [6] was 32% and 23%. For the same compound, the “Population Healthy Nuclei (%)” value [6] was 58% and 67%, the “Population Hoechst High Intensity Objects (%)” value [6] was 0% and the “Population Membrane Permeable-Phenotype (%)” value [6] was 5% and 3%. The “Population Mitochondria Different-Phenotype (%)” value [6] was 3% and 6%, the “Population Mitotic Cells (%)” value [6] was 14% and 6% and the “Population Normal (%)” value [6] was 100%. For the same compound, the “Population Pyknosed Nuclei (%)” value [6] was 8% and 9%, the “Population Tubulin-Different-Phenotype (%)” value [6] was 44% and 20% and the “Total Cell Count” value [6] was 158 and 167.

In the case of `CCCN(CCc1cccs1)[C@H]1CCc2c(O)cccc2C1` [ROTIGOTINE], the “Population Apoptotic (%)” value [1] is reported as 73% and 35%, the “Population Fragmented Nuclei (%)” value [1] is reported as 9% and 11% and the “Population Healthy Nuclei (%)” value [1] is reported as 76% and 71%. For the same compound, the “Population Hoechst High Intensity Objects (%)” value [1] was 0%, the “Population Membrane Permeable-Phenotype (%)” value [1] was 6% and 3% and the “Population Mitochondria Different-Phenotype (%)” value [1] was 2% and 0%. The “Population Mitotic Cells (%)” value [1] was 26% and 64%, the “Population Normal (%)” value [1] was 100% and 99% and the “Population Pyknosed Nuclei (%)” value [1] was 14% and 16%. The “Population Tubulin-Different-Phenotype (%)” value [1] was 15% and 10%, the “Population Fragmented Nuclei (%)” value [2] was 17% and 18% and the “Population Healthy Nuclei (%)” value [2] was 78% and 73%. The “Population Hoechst High Intensity Objects (%)” value [2] was 0%, the “Population Membrane Permeable-Phenotype (%)” value [2] was 0% and 1% and the “Population Mitochondria Different-Phenotype (%)” value [2] was 0% and 1%. For the same compound, the “Population Mitotic Cells (%)” value [2] was 50% and 86%, the “Population Normal (%)” value [2] was 100% and the “Population Pyknosed Nuclei (%)” value [2] was 4% and 7%. The “Population Tubulin-Different-Phenotype (%)” value [2] was 13% and 14%, the “Population Apoptotic (%)” value [3] was 52% and 46% and the “Population Fragmented Nuclei (%)” value [3] was 9% and 12%. For the same compound, the “Population Healthy Nuclei (%)” value [3] was 81% and 75%, the “Population Hoechst High Intensity Objects (%)” value [3] was 0% and the “Population Membrane Permeable-Phenotype (%)” value [3] was 4%. The “Population Mitochondria Different-Phenotype (%)” value [3] was 0% and 1%, the “Population Mitotic Cells (%)” value [3] was 47% and 53% and the “Population Normal (%)” value [3] was 100% and 99%. The “Population Pyknosed Nuclei (%)” value [3] was 9% and 12%, the “Population Tubulin-Different-Phenotype (%)” value [3] was 7% and 6% and the “Population Fragmented Nuclei (%)” value [4] was 24% and 14%. For the same compound, the “Population Healthy Nuclei (%)” value [4] was 71% and 80%, the “Population Hoechst High Intensity Objects (%)” value [4] was 0% and the “Population Membrane Permeable-Phenotype (%)” value [4] was 1% and 0%. The “Population Mitochondria Different-Phenotype (%)” value [4] was 0% and 2%, the “Population Normal (%)” value [4] was 100% and the “Population Pyknosed Nuclei (%)” value [4] was 3% and 5%. The “Population Tubulin-Different-Phenotype (%)” value [4] was 10% and 8%, the “Population Apoptotic (%)” value [5] was 36% and 68% and the “Population Fragmented Nuclei (%)” value [5] was 11% and 13%. The “Population Healthy Nuclei (%)” value [5] was 82% and 79%, the “Population Hoechst High Intensity Objects (%)” value [5] was 0% and the “Population Membrane Permeable-Phenotype (%)” value [5] was 3% and 2%. The “Population Mitochondria Different-Phenotype (%)” value [5] was 0%, the “Population Mitotic Cells (%)” value [5] was 63% and 31% and the “Population Normal (%)” value [5] was 100%. The “Population Pyknosed Nuclei (%)” value [5] was 5% and 7%, the “Population Tubulin-Different-Phenotype (%)” value [5] was 5% and 3% and the “Population Apoptotic (%)” value [6] was 87% and 80%. For the same compound, the “Population Fragmented Nuclei (%)” value [6] was 19% and 20%, the “Population Healthy Nuclei (%)” value [6] was 76% and 77% and the “Population Hoechst High Intensity Objects (%)” value [6] was 0%. The “Population Membrane Permeable-Phenotype (%)” value [6] was 3% and 1%, the “Population Mitochondria Different-Phenotype (%)” value [6] was 0% and the “Population Mitotic Cells (%)” value [6] was 12% and 20%. For the same compound, the “Population Normal (%)” value [6] was 100%, the “Population Pyknosed Nuclei (%)” value [6] was 4% and 2% and the “Population Tubulin-Different-Phenotype (%)” value [6] was 9% and 3%.
